# This is a sample that favours compounds with a hit; in the whole collection about 1.4% have one here.
# Rin1 Abl inh: human Rin1-Abl interaction inhibition; TR-FRET Rin1/Abl binding, biochemical; P00519+Q13671; inhibition, % at 7.35 µM; 360,000 compounds, 0.4% hits; in the data active = inhibition above about 5%, passing the limit was not always enough
# TbMetRS inhib: Trypanosoma brucei MetRS inhibition | purified T. brucei MetRS, ATP depletion, Kinase-Glo luminescence | inhibition, % at 11.9 µM | 360,000 compounds, 0.4% hits | AID 624268;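 active = inhibition above a per-plate cutoff of the control wells' mean inhibition plus 3 SD, cut at about 5.5% in these data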;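 also: 0% = DMSO wells median and 100% = median of wells with control inhibitor compound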
#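 Material: parasite MetRS enzyme / Replication: singlicate, one well per compound / Signal: luminescence of leftover ATP / Schedule: 2 h aminoacylation at 25 °C after 15 min preincubation / Medium: HEPES-MgCl2-KCl buffer plus DTT, spermine, BSA, pyrophosphatase / Doses: 11.9 µM single point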
# ATG4B inh: inhibitors of human ATG4B cysteine protease; Q9Y4P1; ATG4B cleavage of LC3-PLA2, NBD-HPC fluorescence, 1 h; 340,000 compounds, 0.51% hits; AID 504462; inhibition, % at 8.33 µM; in the data active = inhibition above about 40%
# Target sequence (Q9Y4P1 whole entry, looked up): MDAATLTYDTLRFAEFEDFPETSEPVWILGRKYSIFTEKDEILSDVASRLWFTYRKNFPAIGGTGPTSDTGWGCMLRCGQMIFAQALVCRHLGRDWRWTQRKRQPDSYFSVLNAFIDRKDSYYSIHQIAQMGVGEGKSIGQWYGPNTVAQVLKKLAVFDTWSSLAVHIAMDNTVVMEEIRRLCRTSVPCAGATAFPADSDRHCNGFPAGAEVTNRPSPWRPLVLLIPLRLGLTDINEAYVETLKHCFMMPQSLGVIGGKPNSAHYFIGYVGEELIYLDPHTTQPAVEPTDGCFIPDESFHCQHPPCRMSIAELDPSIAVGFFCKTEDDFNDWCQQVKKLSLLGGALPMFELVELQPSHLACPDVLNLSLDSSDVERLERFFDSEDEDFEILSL
# UCH37 DUB inh: inhibitors of human deubiquitinating enzyme UCH37; Q9Y5K5; purified proteasome/UCH37, Ub-AMC cleavage fluorescence; inhibition, % (test concentration not listed); 330,000 compounds, 0.33% hits; AID 588478;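 active = mean inhibition over replicate wells above about 20%, limit read from the data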;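 also: 0% = compound-free wells with enzyme and 100% = wells lacking proteasome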
#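 Material: Human UCH37 enzyme supplied as purified proteasome complex | Schedule: 30 min preincubation with enzyme, 25 min cleavage at room temperature | Detection: AMC fluorescence 355/460 nm | Measure: % inhibition of Ub-AMC cleavage fluorescence | Controls: Wells without proteasome as full block, compound-free enzyme plus substrate as uninhibited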
# * marks the source's active call; other numbers are inactive results; . = no result shown.
SMILES,Rin1 Abl inh,TbMetRS inhib,ATG4B inh,UCH37 DUB inh
O=c1[nH]c(CN2CCCCC2)ccc1O,17.6*,-0.1,.,.
Cc1ccccc1Nc1cc2ccccc2c(=O)[nH]1,16.4*,12.7*,33.8,18.1
Cc1oc(-c2ccccc2Cl)nc1CS(=O)CC(=O)NCc1ccco1 (stereo not given),0.0,0.1,-0.8,0.5
Cc1ccc(NC(=S)NN=Cc2ccc(Cl)c([N+](=O)[O-])c2)cc1,.,.,.,10.5
CCCCCCN1C=CC(=C/C=C(\C#N)C(=O)OCC)C=C1,-31.1,-0.5,-4.5,21.0*
O=C(O)COc1ccccc1C=NNc1ccc(S(=O)(=O)N2CCOCC2)cc1[N+](=O)[O-],.,.,.,23.0*
COc1ccccc1Oc1nnnn1-c1ccc(C(N)=O)cc1,2.0,-1.1,10.1,3.0
CC(=O)c1c(C(C)=O)c(C)n(-c2ccc3ncccc3c2)c1C,0.6,0.2,-3.5,4.8
CCOCCCNC1=C(Cl)C(=O)c2ccccc2C1=O,-13.4,-0.1,2.2,24.0*
Cc1c(/C(O)=C2/C(=O)C(=O)N(CCN3CCOCC3)C2c2cccnc2)cnn1-c1ccccc1 (stereo not given),-2.1,-1.5,-1.5,21.9*
OCCN(Cc1nc(-c2ccc3c(c2)OCO3)no1)Cc1cccs1,-0.4,-0.7,-7.6,3.6
O=[N+]([O-])c1cccc(Cl)c1NCCNS(=O)(=O)c1ccccc1,-3.9,-0.5,-6.1,5.7
c1ccc(CNc2nc(NCc3ccccc3)c3ccccc3n2)cc1,0.6,6.5*,11.8,-48.0
CC[n+]1c(/C=C/N(C)c2ccccc2)oc2ccccc21,-1.9,0.2,8.8,20.5*
CC(C)(C)NC(=O)CCN(/N=C/c1ccccc1)C1=NS(=O)(=O)c2ccccc21,1.1,0.3,-3.3,.
CCCC[C@H](CC(=O)c1ccccc1)[C@@H](OC(C)=O)C(=O)Oc1c(C(C)C)cccc1C(C)C,2.1,0.0,-2.1,25.0*
CC(C)(C)S(=O)(=O)N1C[C@H]2CC/C=C\C/C(c3ccccc3)=C\2[C@@H]1CCO,-0.6,-0.6,0.3,24.8*
Cc1cccc2cc(C#N)c(SCC(=O)N3CCC(C)CC3)nc12,-3.1,-1.8,-1.9,-2.7
CC/C(=N\NC(=O)c1c(-c2ccccc2)noc1C)c1ccc(C)o1,3.9,0.5,4.9,.
CCN1CCN(CCCNC(=O)C2CCCN(c3nnc(-n4cccc4)s3)C2)CC1 (stereo not given),-3.7,-0.3,8.0,23.2*
CCOc1ccc(NC(=S)NC(=O)/C=C/c2ccco2)cc1,-1.5,0.0,-1.5,3.4
O=C(CSc1nnc(SCC(=O)NCc2ccc3c(c2)OCO3)s1)NCc1ccc2c(c1)OCO2,5.8,-0.1,5.4,1.6
N#Cc1c(-c2cccs2)nc(SCc2ccc(Cl)cc2)[nH]c1=O,-190.8,0.2,48.7*,9.8
Cc1ccc(C(=O)NCc2nnc3c(C(F)(F)F)cc(Cl)cn23)o1,1.1,0.1,1.2,4.4
Cc1ccc(C(=O)N/C(=C/c2ccco2)C(=O)NCCCn2ccnc2)cc1,-3.0,-0.1,-2.3,1.1
SMILES,Rin1 Abl inh,TbMetRS inhib,ATG4B inh,UCH37 DUB inh
COc1ccc(CCNCC(=O)Nc2ccc(C(=O)N3CCCCC3)cc2)cc1,3.0,-0.8,-2.4,3.0
Fc1cccc(F)c1-n1c(CN2CCCCC2)csc1=S,-1.0,-0.8,-3.0,4.2
CCS(=O)(=O)N1CCCC(C(=O)NCC2CCCO2)C1 (stereo not given),1.0,0.2,-9.6,31.4*
O=C(N/N=C/C1CC=CCC1)c1ccc(Cl)cc1O (stereo not given),2.8,1.2,3.4,.
O=C(Nc1ccc2nc(-c3ccco3)c(-c3ccco3)nc2c1)N1CCCCCC1,.,.,46.7*,-152.2
CC(=NNC(=O)CNc1ccc(Cl)cc1C)c1ccc(C)cc1,.,.,.,34.4*
CCCCN=Cc1sc2ccc(OCC)cc2c1O,0.5,-0.5,-0.6,-1.3
O=c1cc[nH]c2cccc(Cc3ccccc3)c12,-3.4,20.9*,-2.4,3.2
CCc1nnc(NC(=O)CSc2ccc(-c3nc4ccccc4[nH]3)cn2)s1,-0.3,9.9*,-23.6,-52.8
O=C(C1CCN(S(=O)(=O)c2ccc(Br)s2)CC1)N1CCc2ccccc21,3.6,-1.2,41.2*,1.4
O=C(COC(=O)c1ccc([N+](=O)[O-])o1)NC1CCCc2ccccc21 (stereo not given),0.3,-0.3,-9.8,20.1*
N=c1c2c(-c3ccccc3)c(-c3ccccc3)n(Cc3ccccc3)c2ncn1CCCn1ccnc1,-4.0,0.7,8.1,23.6*
COc1ccc(C(=O)C(C#N)=NNc2ccc([N+](=O)[O-])cc2)cc1,.,.,.,7.4
Oc1ccc(N=Nc2ccc3c(c2)OCCO3)c2ncccc12,9.2*,-1.1,2.3,1.0
O=C(O)[C@@H]1CCCN1C(=O)c1ccccc1N1C(=O)[C@@H]2Cc3c([nH]c4ccccc34)C(c3cccc(Cl)c3)N2C1=O (stereo not given in full),-5.6,4.2,-3.2,-0.2
